Series [1] concerns Mycobacterium tuberculosis. Kind of series: Antimycobacterial activity against Mycobacterium tuberculosis H37Rv after 4 days by MABA assay. It is filed as functional. As to conditions: 96 h.
A further series deals with Staphylococcus aureus. Kind of series: Antimicrobial activity against Staphylococcus aureus ATCC 29213 by broth microdilution method. Type of series: functional. Put shortly: (§1)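 Broth microdilution in cation-adjusted Mueller-Hinton broth against the QC strain, following the standard method for inoculum preparation and incubation. Samples were serially diluted twofold from 16 to 0.125, in triplicate, with DMSO as solvent and diluent. A gentamicin accuracy control was made up in water and diluted in broth. MIC was the lowest concentration giving complete growth inhibition, read by eye.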

The next series relates to Escherichia coli. Kind of series: Antimicrobial activity against Escherichia coli ATCC 25922 by broth microdilution method. It is filed as functional. The procedure, abridged:
as §1
(Broth dilution looks for growth in wells or tubes with falling amounts of substance.)

Series [2] concerns Mycobacterium tuberculosis. Kind of series: Antimycobacterial activity against Mycobacterium tuberculosis H37Rv at 128 uM after 4 days by MABA assay. Type of series: functional. Background: Resazurin is reduced to fluorescent resorufin, in cell work by metabolically active cells.
Series [3] concerns Mycobacterium tuberculosis. In words: Antimycobacterial activity against Mycobacterium tuberculosis H37Rv transfected with pFPCA-luxAB grown under anaerobic condition for 10 days followed by 24 hrs incubation under aerobic condition by LORA assay. Type of series: functional.
The subject of series [4] is Vero. Kind of series: Cytotoxicity against african green monkey Vero cells. Type of series: ADME, cell-based. As to conditions: Chlorocebus sabaeus.
Series [5] deals with Vero. Kind of series: Cytotoxicity against african green monkey Vero cells at 128 uM. As to conditions: chlorocebus sabaeus. Type of series: cell-based.
Series [6] in a line: Selectivity index, ratio of EC50 for african green monkey VERO cells to MIC for Mycobacterium tuberculosis H37Rv. It is filed as functional.
For series [7], the system named is Mycobacterium tuberculosis. Kind of series: Antimycobacterial activity against Mycobacterium tuberculosis H37Rv transfected with pFPCA-luxAB at 128 uM with pFPCA-luxAB grown under anaerobic condition for 10 days followed by 24 hrs incubation under aerobic condition by LORA assay. Type of series: functional.
The subject of series [8] is Mycobacterium tuberculosis. Kind of series: Antimycobacterial activity against Mycobacterium tuberculosis H37Rv at 21 uM after 4 days by MABA assay. Type of series: functional. As to conditions: 96 h.

Converted amounts (≈) assume the structure as drawn.

Usually MIC stands for the smallest concentration in the dilution series that meets the test's criterion for growth inhibition. On to `COc1ccc(Cn2ccc3c(-c4ccco4)ncnc32)cc1`, for which the MIC in [1] is 0.16 µM (≈ 0.0489 µg/mL).
Consider `COc1ccc(Cn2ccc3c(-c4ccco4)nc(Cl)nc32)cc1`, for which, in series [1], 0.08 µM (≈ 0.0272 µg/mL) was the least that counted as inhibitory (MIC).
As for `COc1ccc(Cn2cnc3c(-c4ccco4)ccnc32)cc1`, the MIC in series [1] is 63 µM (≈ 19.2 µg/mL); against Staphylococcus aureus it was above 16 µg/mL; in the series on Escherichia coli, above 16 µg/mL.
Consider `COc1ccc(Cn2cnc3c(-c4ccco4)cc(Cl)nc32)cc1`, for which the values for the MIC (in series [1]; against Staphylococcus aureus; against Escherichia coli) were above 128 µM, above 16 µg/mL and above 16 µg/mL, respectively. Besides, the Activity in series [2] was 37%.
In general, IC50 refers to the midpoint of a concentration-inhibition curve. Take `COc1ccc(Cn2cnc3c(-c4ccco4)nccc32)cc1`: the MIC is 0.84 µM (≈ 0.256 µg/mL) in series [1], 80 µM (≈ 24.4 µg/mL) in [3], above 16 µg/mL in the series on Staphylococcus aureus and above 16 µg/mL in the series on Escherichia coli. For the same molecule, the IC50 in the series with Vero [4] is above 128 µM. The same molecule came in with an Activity in the series on Vero [5] of 0%. Also, the “Selectivity Index” value in series [6] is reported as above 150.
Take `COc1ccc(Cn2cnc3c(-c4ccco4)nc(Cl)cc32)cc1`: the MIC in [1] is 0.16 µM (≈ 0.0544 µg/mL); in [3], 48 µM (≈ 16.3 µg/mL); in the series on Staphylococcus aureus, above 16 µg/mL; against Escherichia coli it was above 16 µg/mL. The same molecule had an IC50 in the series on Vero [4] above 128 µM. In addition, the Activity in the series with Vero [5] was 30%. For the same molecule, the “Selectivity Index” value in series [6] is reported as above 800.
As for `COc1ccc(Cn2ccc3c(-c4ccco4)ccnc32)cc1`, the figures for the MIC (in [1]; in the series on Staphylococcus aureus; with Escherichia coli) were 44 µM (≈ 13.4 µg/mL), above 16 µg/mL and above 16 µg/mL, respectively.
For the molecule `COc1ccc(Cn2ccc3c(-c4ccco4)cc(Cl)nc32)cc1`, the MIC in series [1] was above 128 µM; in the series on Staphylococcus aureus, above 16 µg/mL; with Escherichia coli it was above 16 µg/mL. In series [2], the Activity is given as 86%.
Take `COc1ccc(Cn2ccc3c(-c4ccco4)nccc32)cc1`: the MIC in series [1] was 1.4 µM (≈ 0.426 µg/mL); in [3], 28 µM (≈ 8.52 µg/mL); in the series with Staphylococcus aureus it was above 16 µg/mL; against Escherichia coli, above 16 µg/mL. For the same molecule, the IC50 in the series on Vero [4] amounted to 12 µM. In [6], the “Selectivity Index” value is 8.6.
As to `COc1ccc(Cn2ccc3c(-c4ccco4)nc(Cl)cc32)cc1`, the MIC in series [1] was 0.09 µM (≈ 0.0305 µg/mL); in series [3], above 128 µM; in the series on Staphylococcus aureus it was above 16 µg/mL; against Escherichia coli it was above 16 µg/mL. Besides, the Activity in series [7] is reported as 53%. Further, the IC50 in the series on Vero [4] stood at 58 µM. Also, in series [6], the “Selectivity Index” value stood at 644.
As for `COc1ccc(Cn2cnc3c(-c4ccco4)cccc32)cc1`, the MIC in series [1] is 29 µM (≈ 8.83 µg/mL); with Staphylococcus aureus, above 16 µg/mL; with Escherichia coli it was above 16 µg/mL.
Usually inhibition stands for the drop in the measured response relative to a control, in per cent. `COc1ccc(Cn2ccc3c(-c4ccco4)cccc32)cc1`: the MIC was above 21 µM in [1], above 16 µg/mL in the series with Staphylococcus aureus and above 16 µg/mL in the series with Escherichia coli. The molecule further came in with an inhibition at 21 µM in [8] of 0%.
Molecule `COc1ccc(Cn2cnc3c(-c4ccco4)ncnc32)cc1` had an MIC in series [1] of 2.1 µM (≈ 0.643 µg/mL).
In turn, `COc1ccc(Cn2cnc3c(-c4ccco4)nc(Cl)nc32)cc1` yielded a minimal inhibitory concentration (MIC) in series [1] of 0.36 µM (≈ 0.123 µg/mL).
For `NNC(=O)c1ccncc1` [ISONIAZID], the MIC is 0.28 µM (≈ 0.0384 µg/mL) in series [1] and above 128 µM in [3].
On to `O=[N+]([O-])c1cn2c(n1)OC[C@@H](OCc1ccc(OC(F)(F)F)cc1)C2` [PRETOMANID], for which the MIC in series [1] was determined as 0.44 µM (≈ 0.158 µg/mL); in series [3], 3.11 µM (≈ 1.12 µg/mL).
On the same counts, the results for `CO[C@H]1/C=C/O[C@@]2(C)Oc3c(C)c(O)c4c(O)c(c(/C=N/N5CCN(C)CC5)c(O)c4c3C2=O)NC(=O)/C(C)=C\C=C\[C@H](C)[C@H](O)[C@@H](C)[C@@H](O)[C@@H](C)[C@H](OC(C)=O)[C@@H]1C` [RIFAMPIN] are 0.09 µM (≈ 0.0741 µg/mL) and 0.97 µM (≈ 0.798 µg/mL).

(Values after ChEMBL document CHEMBL1811771, “Synthesis and antimycobacterial activities of non-purine analogs of 6-aryl-9-benzylpurines: Imidazopyridines, pyrrolopyridines, benzimidazoles, and indoles” (Bioorg Med Chem, 2011).)
